Structures are written as SMILES.

What all share (format): cell-based
For experiment [1], the system named is ER-regulated genes PTGES, PR, PS2, EGR3, IGFBP4 in MCF-7 cells. Put plainly: RT-qPCR of ER-regulated native genes, MCF-7. Conditions: 10 nM E2, 2 hrs. An outline of the steps:
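MCF-7 cells in charcoal-dextran-stripped 5% FBS were pretreated with test compound (15 μM, 24 h), 4-hydroxytamoxifen (1 μM, 2 h) or DMSO, then with 10 nM 17β-estradiol for 2 h. Total RNA was assayed by RT-qPCR, normalised to 36B4 and converted to fold change versus DMSO vehicle by ΔΔCt. Error bars are SD.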
Background: Real-time PCR tracks product formation cycle by cycle.

The next experiment deals with MCF-7 cells. In words: Proliferation assay. Conditions: 10 nM estradiol, 24 hours. An outline of the steps: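 MCF-7 cells in charcoal-dextran-stripped 5% FBS were given vehicle or 15 μM test compound, with or without 10 nM estradiol, starting on day 3. Cells were counted 24 h later by brightfield imaging cytometry. Fold change was taken versus vehicle control over three independent experiments, with error bars as SD.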

In experiment [2] the test system is transcriptome of MCF-7 cells. Put plainly: RNA-Seq global gene expression. The note with it: MCF-7, RNA-Seq; 10 nM E2 + 1 μM 4OHT or 15 μM R4K1.

For `C[C@]12CC[C@@H]3c4ccc(O)cc4CC[C@H]3[C@@H]1CC[C@@H]2O` [Estradiol, 17β-estradiol], the “expression of five ER-regulated genes, estradiol” value in experiment [1] is on record as “induced expression of each of the five genes”. For the same molecule, in the experiment on MCF-7 cells, the “proliferation of MCF-7 cells, estradiol” value is recorded as “stimulated proliferation”.
As for `CC/C(=C(\c1ccc(O)cc1)c1ccc(OCCN(C)C)cc1)c1ccccc1` [4OHT, 4-hydroxytamoxifen], in experiment [2], the “reversal of E2-regulated genes of cluster 2 (226 genes)” value was “reversed fully” and the “reversal of E2-regulated genes of cluster 3 (87 genes)” value is “reversed fully”.

For the origin of these results see paper PMC6057476 (ACS chemical biology, 2018).
